The values that follow come from ChEMBL document CHEMBL1126837, “Inhibitors of acyl-CoA:cholesterol acyltransferase. 5. Identification and structure-activity relationships of novel beta-ketoamides as hypocholesterolemic agents” (J Med Chem, 1993).

For experiment [1], the system named is Rattus norvegicus. The experiment can be described thus: Tested for percentage change in total cholesterol in cholic acid (0.5%)-cholesterol (1.5%) -peanut oil (5.5%)-fed rats at 30 mg/kg. It is filed as functional. The procedure, abridged:
(§1)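 Male Sprague-Dawley rats (200-225 g) got a single oral gavage at 4 p.m. The compound was suspended in 1.5% carboxymethylcellulose/0.2% Tween-20 in water; controls got vehicle. Rats then fed ad libitum overnight on chow with 5.5% peanut oil, 1.5% cholesterol and 0.5% cholic acid. Blood was taken by cardiac puncture under ether at 8 a.m. Serum total cholesterol is given as % change versus vehicle controls (unpaired two-tailed t-test, p<0.05).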

In experiment [2] the target is O-acyltransferase (Oryctolagus cuniculus, UniProt G1SFD9). The experiment can be described thus: In vitro inhibition of Acyl coenzyme A:cholesterol acyltransferase in intestinal microsomes isolated from cholesterol-fed rabbits. Format: functional, Intestine. The procedure, abridged: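 Intestinal microsomes from cholesterol-fed rabbits were incubated with the compound and [1-14C]oleoyl-CoA as substrate. IC50 is the micromolar concentration giving 50% inhibition of enzyme activity. Each determination was done in triplicate.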
Chain of O-acyltransferase (G1SFD9 1-524): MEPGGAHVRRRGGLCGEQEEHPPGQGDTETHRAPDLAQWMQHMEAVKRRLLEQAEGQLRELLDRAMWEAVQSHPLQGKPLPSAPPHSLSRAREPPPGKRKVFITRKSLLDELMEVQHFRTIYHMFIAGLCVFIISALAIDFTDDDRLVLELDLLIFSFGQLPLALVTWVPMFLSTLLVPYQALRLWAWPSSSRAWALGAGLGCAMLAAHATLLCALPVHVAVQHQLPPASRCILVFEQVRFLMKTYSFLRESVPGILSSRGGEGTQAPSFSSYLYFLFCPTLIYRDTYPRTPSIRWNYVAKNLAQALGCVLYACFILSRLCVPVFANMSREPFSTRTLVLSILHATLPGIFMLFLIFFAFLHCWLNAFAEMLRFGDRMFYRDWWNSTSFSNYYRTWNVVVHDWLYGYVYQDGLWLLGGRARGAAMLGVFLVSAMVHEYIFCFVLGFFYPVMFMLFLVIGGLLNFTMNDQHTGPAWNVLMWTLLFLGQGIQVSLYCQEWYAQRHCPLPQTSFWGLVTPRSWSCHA

The subject of experiment [3] is Rattus norvegicus. Kind of experiment: Tested for percentage change in total cholesterol in cholic acid (0.5%)-cholesterol (1.5%) -peanut oil (5.5%)-fed rats at 3 mg/kg. It is filed as functional. Put shortly:
as §1

What is called IC50 is the concentration needed to halve the response being measured. A lower IC50 goes with higher potency. With `CC(C)c1cccc(C(C)C)c1NC(=O)C/C(CC(c1ccccc1)c1ccccc1)=N\O`, the values for the Change in experiment [1] and in experiment [3] were -1% and 0%, respectively. In experiment [2], this compound had an IC50 of 210 nM.
Consider `CCCCCCCCCCCC(=O)C(C)(C)C(=O)Nc1c(OC)cc(OC)cc1OC`, for which the Change in experiment [1] is -44%; in experiment [3], 0%. The 50% inhibitory concentration (IC50) in experiment [2] was determined as 370 nM.
For `CCCCCCCCCCCC(=O)CC(=O)Nc1c(C(C)C)cccc1C(C)C` the same measures were -43%, -25% and 69 nM.
Regarding `CCCCCCCCCCCCC1CC(C(=O)Nc2c(C(C)C)cccc2C(C)C)C(=O)N1` (stereo unspecified), the Change in experiment [1] was -20%. In experiment [2], this compound displayed an IC50 of 53 nM.
Regarding `CCCCCCCCCCCC(=O)C(C)(C)C(=O)N(C)c1c(OC)cc(OC)cc1OC`, the Change in experiment [1] is on record as -40%.
For `CC(C)c1cccc(C(C)C)c1NC(=O)CC(O)CC(c1ccccc1)c1ccccc1` (stereo unspecified), the Change in experiment [1] was -10%. In addition, in experiment [2], the IC50 turned out to be 3500 nM.
Regarding `CCCCCCCCCCCCC(=O)CC(=O)Nc1c(C(C)C)cccc1C(C)C`, the Change in experiment [1] is -56%; in experiment [3] it was -31%. The midpoint of inhibition in experiment [2], the IC50, lay at 11 nM.
For the compound `CC(C)c1cccc(C(C)C)c1NC(=O)CC(=O)C(c1ccccc1)c1ccccc1`, the Change in experiment [1] was -65%; in experiment [3], -21%. Also, the IC50 in experiment [2] came to 35 nM.
Regarding `CCCCCCC1CCC(C(=O)Nc2c(C(C)C)cccc2C(C)C)C(=O)O1` (stereo unspecified), the Change in experiment [1] is listed as -43%.
With `CCCCCCCCCCCCCCC(=O)CC(=O)Nc1c(C(C)C)cccc1C(C)C`, the figures for the Change in experiment [1] and in experiment [3] were -57% and -34%, respectively. The compound also gave a 50% inhibitory concentration (IC50) in experiment [2] of 24 nM.
Regarding `CCCCCCCCCCCC(=O)CC(=O)Nc1c(OC)cc(OC)cc1OC`, the Change in experiment [1] is given as -31%. For the same compound, the IC50 in experiment [2] was 150 nM.
For `CC(C)c1cccc(C(C)C)c1NC(=O)CC(=O)CCCCCCCCCCO`, the Change is recorded as -29% in experiment [1] and -2% in experiment [3]. Also, the midpoint of inhibition in experiment [2], the IC50, lay at 230 nM.
`CCCCCCCCCC(=O)CC(=O)Nc1c(C(C)C)cccc1C(C)C`: the Change in experiment [1] is -54%; in experiment [3], -5%. The IC50 in experiment [2] worked out at 97 nM.
In the case of `CC(C)c1cccc(C(C)C)c1NC(=O)CC(=O)c1ccccc1`, the figures for the Change in experiment [1] and in experiment [3] were -4% and 0%, respectively. In experiment [2], this compound gave a 50% inhibitory concentration (IC50) of 810 nM.
As for `CCCCCCCC1CC(C(=O)Nc2c(C(C)C)cccc2C(C)C)C(=O)O1` (stereo unspecified), the Change in experiment [1] is recorded as -26%.
For `CCCCCCCCCCCCC1CCCC(C(=O)Nc2c(C(C)C)cccc2C(C)C)C(=O)N1` (stereo unspecified), the Change in experiment [1] is -47%. In experiment [2], this compound showed an IC50 of 22 nM.
As to `CC(C)c1cccc(C(C)C)c1NC(=O)CC(=O)C1(c2ccccc2)CCCC1`, the Change in experiment [1] is -37%. In experiment [2], this compound displayed a concentration for half-maximal inhibition (IC50) of 11 nM.
For `CCCCCCCCCCC(=O)CC(=O)Nc1c(C(C)C)cccc1C(C)C`, the Change in experiment [1] is -30%. In experiment [2], this compound had a half-inhibitory concentration (IC50) of 60 nM.
As for `CC(C)c1cccc(C(C)C)c1NC(=O)CC(=O)CCCCCCCCCCOC1CCCCO1` (stereo unspecified), the Change in experiment [1] is reported as -67%; in experiment [3] it was -17%. For the same compound, the IC50 in experiment [2] is 57 nM.
For the compound `CCCCCCCC1CCC(C(=O)Nc2c(C(C)C)cccc2C(C)C)C(=O)O1` (stereo unspecified), the Change in experiment [1] is reported as -11%. In addition, inhibition in experiment [2] was half-maximal at 340 nM (IC50).
In the case of `CC(C)c1cccc(C(C)C)c1NC(=O)CC(=O)CC(c1ccccc1)c1ccccc1`, the Change in experiment [1] was -43%; in experiment [3], -23%. In experiment [2], the half-inhibitory concentration (IC50) is 44 nM.
Consider `CCCCCCCCCCCCCC(=O)CC(=O)Nc1c(C(C)C)cccc1C(C)C`, for which the Change was -66% in experiment [1] and -38% in experiment [3]. Further, the IC50 in experiment [2] came out at 6 nM.
With `CCCCCCCCCCCC(=O)C(C)(C)C(=O)N(C)c1c(C(C)C)cccc1C(C)C`, the values for the Change in experiment [1] and in experiment [3] were -60% and 0%, respectively. The same compound yielded a half-maximal inhibitory concentration (IC50) in experiment [2] of 1000 nM.
